STAT1 inh = inhibitors of IFN-gamma induced STAT1 signaling. NIH 3T3 STAT1-luciferase reporter, luminescence. actives 0.35% (n = 200,000). inhibition, % at 5.5 µM;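 active = inhibition above a set limit, the mean inhibition across all tested compounds plus 3 SD, cut at about 34% in these data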;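 note: 0% = IFN-gamma with DMSO and 100% = IFN-gamma with 300 µM nifuroxazide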
STAT3 inh-1 = STAT3 signaling inhibition; U3A cells, IL-6 STAT3-luciferase reporter, luminescence; host cell line lacks STAT1; inhibition, % at 5.5 µM; actives 0.89% (n = 190,000); AID 862;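 active = inhibition above the mean inhibition across all screened compounds plus 3 SD, cut at about 44% in these data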;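 note: 0% = DMSO only wells and 100% = 100 µM nifuroxazide control wells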
PERK inh = inhibitors of human PERK kinase; Q9NZJ5; inhibition, % at 5.6 µM; actives 0.17% (n = 220,000); AID 1416; CHO PERK-DD fusion, SEAP luminescence translation reporter;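 active = inhibition above the mean inhibition of all tested compounds plus 3 SD, set separately per screening campaign, cut at about 2.9% in these data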;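 note: PERK kinase domain activated by AP20187 dimerizer at 100 nM; 0% = DMSO with dimerizer and 100% = rapamycin at 8.4 µM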
STAT3 activator = STAT3 signaling activation. U3A cells, IL-6 STAT3-luciferase reporter, luminescence; 100% = signal with IL-6 EC80 alone. activation (% of control), % at 5.6 µM. actives 0.91% (n = 190,000). AID 871;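 active = activation above the screen-wide mean of compound activation plus 3 SD, cut at about 130% in these data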;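 note: 0% = background luminescence of wells with medium and substrate only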
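Material: human STAT1-deficient U3A cells with stable STAT3-luciferase reporter / Probe or stimulus: IL-6 stimulus at 33 ng/mL final / Schedule: 1 h compound pre-exposure, 6 h IL-6 stimulation, 37 °C / Technique: luminescence / Read-out basis: percent of IL-6-only median luminescence / Control set: IL-6-only high control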
Platelet DG rel = platelet dense granule release activity; human platelet-rich plasma, SFLLRN dense granule ATP release, luminescence; inhibition, %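 (compounds screened at 7.5 µM in platelet-rich plasma)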; actives 0.22% (n = 300,000); AID 1663;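 active = mean replicate score, as percent of positive control, at or above 50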
STAT3 inh-2 = confirmation of STAT3 signaling inhibitors; shares compounds with STAT3 inh-1; U3A cells, IL-6 STAT3 luciferase reporter, luminescence; cell line lacks STAT1; inhibition, % at 5.7 µM; actives 45% (n = 1,200);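 active = inhibition above the hit cutoff computed for the primary STAT3 screen, cut at about 44% in these data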;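 note: 0% = IL-6 plus DMSO and 100% = IL-6 plus nifuroxazide control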
NFkB inh STAT3ct = counter-screen for STAT3 inhibitors: NF-kappaB inhibition | shares compounds with STAT3 inh-1 | HEK293T NF-kB luciferase reporter, TNF-alpha induced | inhibition, % at 5.7 µM | actives 36% (n = 1,200);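 active = inhibition above the mean of solvent-only control wells plus 3 SD, cutoff set per campaign, cut at about 13% in these data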;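 note: 0% = TNF-alpha with DMSO and 100% = TNF-alpha with MG high control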
STAT1 inh STAT3c = STAT1 inhibition in STAT3 inhibitor counter-screen | actives 27% (n = 1,200) | inhibition, % at 5.7 µM | NIH 3T3 STAT1-luciferase reporter, IFN-gamma induced, luminescence | AID 1317 | shares compounds with STAT3 inh-1;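 active = inhibition above the mean plus 3 SD of solvent-only control wells, limit set per screening run, cut at about 16% in these data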;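 note: 0% = DMSO with IFN-gamma and 100% = nifuroxazide control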
The depositor's hits bear a star; . = not tested or not shown. The list is not random: actives were taken first. Their share in the collection is about 1.4%.

SMILES	STAT1 inh	STAT3 inh-1	PERK inh	STAT3 activator	Platelet DG rel	others
CCN(CC)c1ccc(C2=NNC(=O)CC2C)cc1[N+](=O)[O-] (stereo not drawn)	-4.2	5.2	-0.1	103.8	55.1*
CCOc1ccc(NC(=O)c2cnsn2)cc1	-23.9	48.7*	0.4	59.7	.	STAT3 inh-2=14.3;NFkB inh STAT3ct=-26.1;STAT1 inh STAT3c=-46.1
Cc1ccc(OCC(=O)Nc2ccc(N3CCN(S(C)(=O)=O)CC3)cc2)c(C)c1	-5.2	-2.9	0.5	104.0	-0.1
Cc1cc(C(=O)CSc2nc3ccccc3o2)c(C)n1CC1CCCO1 (stereo not drawn)	-32.1	35.9	-1.4	70.7	2.1
CCOC(=O)CCCCC(=O)c1[nH]c(=O)[nH]c1CSc1nc(C)cc(C)n1	6.0	3.3	0.2	100.8	28.5
O=C(Nc1ccc2c(c1)OCCO2)Nc1ccc2c(c1)OCO2	30.2	54.2*	1.0	57.5	9.9	STAT3 inh-2=4.4;NFkB inh STAT3ct=-17.4;STAT1 inh STAT3c=-95.4
COc1ccc(/C=C/c2nnc(NC(=O)COc3ccc(C)cc3)s2)cc1	-2.4	3.7	1.0	92.8	-41.3
O=C(CSCc1c(F)cccc1Cl)NCc1ccco1	4.5	11.3	-0.2	94.0	3.8
Cc1cc(NC(=O)c2ccc3c(c2)OCCO3)no1	8.6	74.5*	0.3	41.3	1.1	STAT3 inh-2=41.3;NFkB inh STAT3ct=6.3;STAT1 inh STAT3c=-11.0
NC(c1ccccc1)c1cccnc1 (stereo not drawn)	.	.	.	.	-2.6
Cc1ccccc1NC(=O)c1cnc2ccccn2c1=O	16.5	72.3*	-0.6	43.7	13.2	STAT3 inh-2=36.0;NFkB inh STAT3ct=-6.1;STAT1 inh STAT3c=-76.8
CC(C)c1cc(NC(=O)CCl)on1	-3.8	53.1*	0.0	57.2	7.2	STAT3 inh-2=20.6;NFkB inh STAT3ct=0.7;STAT1 inh STAT3c=9.5
COc1cc(/C=N/N=C(\N)c2nonc2N)cc(OC)c1O	.	.	2.4	.	15.8
CC(=O)c1cn(CC(=O)Nc2ccccc2C)c2ccccc12	24.9	44.3*	-0.3	64.3	17.6	STAT3 inh-2=43.7*;NFkB inh STAT3ct=3.9;STAT1 inh STAT3c=12.3
COc1ccc(N=C/C=C2\C=C(c3ccccc3)OC(C)(C)O2)cc1	15.7	48.3*	-0.1	63.1	1.0	STAT3 inh-2=8.0;NFkB inh STAT3ct=5.0;STAT1 inh STAT3c=6.5
CN(C(=O)COC(=O)c1ccccc1NCc1ccco1)c1c(N)n(Cc2ccccc2)c(=O)[nH]c1=O	.	.	.	.	-1.4
CCN(C(=O)CC(C)C)c1nnc(Cn2nnc3ccccc32)s1	13.9	12.0	-0.2	91.0	-5.0
CCOC(=O)/C(N)=C/c1ncc(C(F)(F)F)cc1Cl	-2.5	12.4	0.4	94.5	-5.3
CCN(Cc1ccccc1)c1ccc(/C=C(\C#N)c2ccccn2)cc1	-73.9	-20.6	-0.2	112.6	7.9
O=C(O)CC(c1ccccc1)N1C(=O)c2ccccc2C1=O (stereo not drawn)	.	.	.	.	-1.0
CC(=O)c1c(C)[nH]c(C(=O)COc2cc(C)ccc2C(C)C)c1C	27.4	68.1*	-1.3	44.7	-37.8	STAT3 inh-2=72.7*;NFkB inh STAT3ct=21.3*;STAT1 inh STAT3c=22.0*
O=C(CSc1nnnn1C1CC2CCC1C2)Nc1ccnc2ccccc12 (stereo not drawn)	24.9	81.3*	-1.8	34.4	.	STAT3 inh-2=88.8*;NFkB inh STAT3ct=42.0*;STAT1 inh STAT3c=32.5*
COc1ccc(N2C(=O)[C@@H]3[C@H](C2=O)[C@H](C(C)=O)N2c4ccccc4C=C[C@@H]32)cc1	.	.	-1.5	.	3.3
Cc1nc(N)c(C#N)c(-c2cccnc2)c1-c1ccccc1	.	.	.	.	-0.5
CCCCn1c2c(c(=N)c3ccccc31)CCC2	.	.	-0.7	.	122.6*
SMILES	STAT1 inh	STAT3 inh-1	PERK inh	STAT3 activator	Platelet DG rel	others
CC(=O)c1cccc(NC(=O)CCc2nc3sc4c(c3c(=O)[nH]2)CCCC4)c1	.	.	.	.	3.2
CC1CCC2C(=O)N(c3cc(Cl)ccc3OC(=O)c3ccco3)C(=O)C2C1 (stereo not drawn)	.	.	.	.	7.8
Cc1csc(NC(=O)c2cc3c(s2)CCC3)n1	-19.5	69.9*	0.3	45.6	23.1	STAT3 inh-2=38.3;NFkB inh STAT3ct=-26.9;STAT1 inh STAT3c=-106.7
COc1ccc(-c2cc(C3CCN(c4cc(Cl)nc(N)n4)CC3)[nH]n2)cc1	6.8	28.5	-0.3	78.8	-0.5
CCc1cc(C(c2ccc(F)cc2)N2CCOCC2)c(NC(=O)c2ccccc2)s1 (stereo not drawn)	3.8	2.4	-0.9	102.0	-4.0
Cc1csc(NC(=O)C2COc3ccccc3O2)n1 (stereo not drawn)	-56.6	57.1*	0.2	52.7	-3.2	STAT3 inh-2=35.8;NFkB inh STAT3ct=-21.4;STAT1 inh STAT3c=-96.3
Cc1c(NC(=O)Nc2cccc(C#N)c2)c(=O)n(-c2ccccc2)n1C	.	.	.	.	2.2
Cc1nn(C)c(C)c1NC(=O)CSc1nc(C2CC2)nc2c1cnn2-c1ccccc1	4.7	50.3*	0.4	61.6	0.4	STAT3 inh-2=36.9;NFkB inh STAT3ct=7.3;STAT1 inh STAT3c=-3.4
CCOc1ccc(-n2c(C)nc3c(cnn3-c3ccc(Cl)cc3)c2=O)cc1	0.8	13.6	1.7	90.4	3.5
CCN(C(=O)c1ccc(C(C)(C)C)cc1)c1nnc(Cn2nnc3ccccc32)s1	21.7	86.4*	-0.7	27.3	4.0	STAT3 inh-2=84.5*;NFkB inh STAT3ct=30.9*;STAT1 inh STAT3c=15.0
O=S(=O)(c1ccc2c(c1)OCCO2)N1CCC(c2nc3ccccc3s2)CC1	8.1	53.4*	0.0	54.5	8.3	STAT3 inh-2=44.2*;NFkB inh STAT3ct=10.3;STAT1 inh STAT3c=-6.5
COc1cccc(-n2c(C)nc3c(cnn3-c3ccc(Cl)cc3)c2=O)c1	11.7	54.7*	1.0	56.5	.	STAT3 inh-2=40.7;NFkB inh STAT3ct=6.5;STAT1 inh STAT3c=16.2*
O=C(Nc1ccc2c(c1)OCCO2)c1cc2ccccc2o1	18.7	65.5*	0.5	47.3	11.4	STAT3 inh-2=21.0;NFkB inh STAT3ct=-26.0;STAT1 inh STAT3c=-114.1
CCCC(=O)N=C1SC2CS(=O)(=O)CC2N1c1ccc(-c2nc3ccc(C)cc3s2)cc1 (stereo not drawn)	-34.4	-13.5	0.7	111.2	0.2
O=C(O)C1CCC(N2C(=O)C3C4CCC(C4)C3C2=O)CC1 (stereo not drawn)	-5.6	8.6	0.8	102.7	-0.1
COc1ccc(C)cc1-n1nnnc1SCn1nnc2ccccc2c1=O	25.3	53.7*	0.4	59.0	-2.1	STAT3 inh-2=43.7*;NFkB inh STAT3ct=7.0;STAT1 inh STAT3c=15.9
CC(Oc1ccc(F)cc1)C(O)CCN(C)C (stereo not drawn)	-1.9	3.7	1.2	98.7	-5.4
C=CCOC(=O)c1[nH]c2c(c1C)C(=O)CC(c1cc(OC)c(OC)c(OC)c1)C2 (stereo not drawn)	41.9*	45.8*	-0.9	62.7	-6.6
Oc1ccc(/C=C/c2ccc3ccccc3n2)cc1	71.5*	101.9*	0.7	18.4	90.2*
O=[N+]([O-])c1ccc(/C=C/c2ccc3ccccc3n2)cc1	52.2*	78.5*	1.0	36.2	40.9
Cc1ccc(NC(=O)CSc2nc(=O)n(CCCN3CCOCC3)c3c2CCCC3)c(C)c1	.	.	.	.	16.7
CN(C)CCCNS(=O)(=O)c1ccc(NC2CCCCCC2)c([N+](=O)[O-])c1	.	.	.	.	1.9
COc1cccc(CNC(=O)c2cc3c(C)nc4ccccc4c3o2)c1	13.7	45.9*	0.7	67.7	-32.0	STAT3 inh-2=23.3;NFkB inh STAT3ct=-1.5;STAT1 inh STAT3c=2.4
Cc1cc(NC(=O)c2ccc3c(c2)OCO3)no1	-19.3	18.4	0.7	88.2	0.2
CCCCOc1ncnc2c1[nH]c1ccc(OC)cc12	-41.4	45.9*	-1.3	65.7	4.2	STAT3 inh-2=16.6;NFkB inh STAT3ct=-37.0;STAT1 inh STAT3c=-93.9
Cc1ccc(S(=O)(=O)N(C)CCCC(=O)Nc2ccncc2)cc1	19.7	50.5*	0.6	62.6	22.9	STAT3 inh-2=38.0;NFkB inh STAT3ct=3.2;STAT1 inh STAT3c=13.2
CCOC(=O)c1csc(NC(=O)CN2CCCCC2)n1	.	.	.	.	3.9
O=C(Cc1ccccc1)N/N=C/c1ccc(OC(=O)/C=C\c2ccco2)cc1	-19.7	-4.8	1.2	107.2	0.5
CCN(CC)S(=O)(=O)c1cc(C(=O)Nc2ccncc2)ccc1Cl	22.3	56.0*	-1.4	57.4	-7.3	STAT3 inh-2=33.5;NFkB inh STAT3ct=11.5;STAT1 inh STAT3c=17.0*
